In data set [1] the target is T1, Proteinase-activated receptor 4 (Homo sapiens, UniProt Q96RI0).
T1 sequence (Q96RI0 whole entry): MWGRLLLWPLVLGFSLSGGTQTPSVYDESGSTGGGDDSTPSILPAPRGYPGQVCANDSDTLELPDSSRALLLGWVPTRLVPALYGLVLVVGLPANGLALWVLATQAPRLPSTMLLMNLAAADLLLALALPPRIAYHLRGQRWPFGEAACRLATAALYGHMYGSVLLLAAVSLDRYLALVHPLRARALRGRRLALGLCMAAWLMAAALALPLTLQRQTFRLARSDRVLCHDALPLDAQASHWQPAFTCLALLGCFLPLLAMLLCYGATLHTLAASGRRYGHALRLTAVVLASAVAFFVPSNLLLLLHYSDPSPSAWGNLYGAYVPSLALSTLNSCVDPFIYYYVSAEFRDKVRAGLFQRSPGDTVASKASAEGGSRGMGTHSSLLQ
Briefly: Antagonist activity at full-length human PAR4 expressed in HEK293 cells assessed as inhibition of AYPGKF-induced intracellular calcium mobilization preincubated for 30 mins followed by AYPGKF addition and measured by calcium indicator-based FLIPR assay. The class given is functional, cell-based. In general terms: A change in cytosolic calcium serves as a functional read-out for many receptors and channels.

Data set [2] can be described thus: Stability in human liver microsomes assessed as parent compound remaining measured after 10 mins. It counts as ADME, Microsome. As to conditions: for remaining at 10 min: liver microsomes, read-out: Stability. (In general: Microsomes from liver hold many membrane-bound enzymes, among them those of drug oxidation.)
Data set [3] in a line: Stability in rat liver microsomes assessed as parent compound remaining measured after 10 mins. The class given is ADME, Microsome. As to conditions: read-out: Stability.
Data set [4] in a line: Oral bioavailability in rat at 2 mg/kg. It counts as ADME, organism-based. Particulars: in vivo. The method in brief: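 Rat dosing: iv 0.5 mpk as a 10 min infusion in 25/75 propylene glycol/PEG400 at 2 ml/kg. po 2 mpk in 5/5/90 EtOH/TPGS/PEG300 at 5 mL/kg.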
Data set [5] is described as follows: Half life in human liver microsomes. The class given is ADME, Microsome.

One may read the IC50 as the midpoint of a concentration-inhibition curve. Usually bioavailability stands for the share of a dose that reaches the circulation, judged against a reference dose that is usually intravenous. A higher bioavailability goes with good availability. By half-life is commonly meant the time needed for the level to fall by half in the phase considered. Low values mean rapid decline, high ones slow decline.

Take `COc1cc(OCc2ccc(Cl)cc2)c2cc(-c3cn4nc(OC)sc4n3)oc2c1`: the IC50 in data set [1] turned out to be 11 nM.

On to `COc1ccc2cc(-c3cn4nc(OC)sc4n3)oc2c1`, for which the remaining at 10 min in data set [2] came out at 57%; in data set [3], 55%.

Take `COc1cc(OCc2ccc(OCc3ccccc3)cc2)c2cc(-c3cn4nc(OC)sc4n3)oc2c1`: the IC50 in data set [1] came to 1.3 nM. Also, the remaining at 10 min worked out at 88% in data set [2] and 84% in data set [3].

As to `COc1cc(OCc2cccc(Sc3ccccc3)c2)c2cc(-c3cn4nc(OC)sc4n3)oc2c1`, the IC50 in data set [1] was found to be 0.89 nM. In addition, the remaining at 10 min in data set [2] was 80%; in data set [3], 45%.

In the case of `COc1cc(OCCOCc2ccccc2)c2cc(-c3cn4nc(OC)sc4n3)oc2c1`, the IC50 in data set [1] worked out at 1.8 nM. Further, the results for the remaining at 10 min in data set [2] and in data set [3] were 75% and 25%, respectively.

`COc1cc(OCc2cccc(CCc3ccccc3)c2)c2cc(-c3cn4nc(OC)sc4n3)oc2c1`: in data set [1], the IC50 is 2.4 nM. The values for the remaining at 10 min in data set [2] and in data set [3] were 99% and 68%, respectively.

In the case of `COc1cc(OCc2cccc(Oc3ccccc3)c2)c2cc(-c3cn4nc(OC)sc4n3)oc2c1`, in data set [1], the IC50 was found to be 1.2 nM. The remaining at 10 min stood at 86% in data set [2] and 42% in data set [3].

For the compound `COc1cc(OCc2ccc(C(F)(F)F)cc2)c2cc(-c3cn4nc(OC)sc4n3)oc2c1`, in data set [1], the 50% inhibitory concentration (IC50) stood at 4.3 nM. Besides, the remaining at 10 min in data set [2] came out at 79%; in data set [3], 90%.

For `CNc1nn2cc(-c3cc4ccccc4o3)nc2s1`, in data set [1], the IC50 stood at 110 nM. Besides, the remaining at 10 min in data set [2] turned out to be 65%; in data set [3] it was 2%.

In turn, `COc1cc(OCc2ccccc2)c2cc(-c3cn4nc(OC)sc4n3)oc2c1` came in with a bioavailability in data set [4] of 27%.

In the case of `COc1cccc(COc2cc(OC)cc3oc(-c4cn5nc(OC)sc5n4)cc23)c1`, the IC50 in data set [1] is 9.4 nM. Besides, the remaining at 10 min in data set [2] came to 69%; in data set [3] it was 34%.

For the compound `COc1ccc2oc(-c3cn4nc(OC)sc4n3)cc2c1`, the remaining at 10 min in data set [2] was found to be 30%; in data set [3], 38%.

As for `c1ccc(Sc2nn3cc(-c4cc5ccccc5o4)nc3s2)cc1`, the IC50 in data set [1] is 1900 nM.

For `COc1nn2cc(-c3cc4c(OC)ccc(OC)c4o3)nc2s1`, the remaining at 10 min in data set [2] was 55%; in data set [3], 28%.

In the case of `COc1cc(OCCc2ccccc2)c2cc(-c3cn4nc(OC)sc4n3)oc2c1`, the IC50 in data set [1] was found to be 1.1 nM. For the same compound, the results for the remaining at 10 min in data set [2] and in data set [3] were 89% and 43%, respectively.

`COc1cc(OCc2cccc(O)c2)c2cc(-c3cn4nc(OC)sc4n3)oc2c1`: the IC50 in data set [1] amounted to 3.1 nM. Also, the remaining at 10 min in data set [2] turned out to be 97%; in data set [3], 49%.

As for `COc1cc(OCc2ccccc2OC)c2cc(-c3cn4nc(OC)sc4n3)oc2c1`, in data set [1], the IC50 amounted to 19 nM. The remaining at 10 min in data set [2] stood at 82%; in data set [3], 28%.

With `Cc1nn2cc(-c3cc4ccccc4o3)nc2s1`, the IC50 in data set [1] was 37 nM. In addition, the remaining at 10 min amounted to 20% in data set [2] and 4% in data set [3].

Consider `COc1cc(OCc2ccccc2Cl)c2cc(-c3cn4nc(OC)sc4n3)oc2c1`, for which, in data set [1], the IC50 was 2.3 nM. Moreover, the remaining at 10 min in data set [2] was found to be 95%; in data set [3] it was 78%.

With `c1ccc2oc(-c3cn4nc(C5CC5)sc4n3)cc2c1`, the IC50 in data set [1] amounted to 530 nM. Besides, the values for the remaining at 10 min in data set [2] and in data set [3] were 62% and 53%, respectively.

In the case of `COc1nn2cc(-c3cc4ccc(OC)c(OC)c4o3)nc2s1`, the remaining at 10 min in data set [2] was found to be 20%; in data set [3] it was 3%.

As for `COc1cc(OCc2cccc(C(F)(F)F)c2)c2cc(-c3cn4nc(OC)sc4n3)oc2c1`, the 50% inhibitory concentration (IC50) in data set [1] was found to be 3.1 nM. The remaining at 10 min in data set [2] was found to be 93%; in data set [3], 79%.

Consider `CC(C)Oc1nn2cc(-c3cc4ccccc4o3)nc2s1`, for which the IC50 in data set [1] was determined as 760 nM.

As to `COc1nn2cc(-c3cc4cccc(OC)c4o3)nc2s1`, in data set [1], the IC50 stood at 2.8 nM. The remaining at 10 min is 25% in data set [2] and 11% in data set [3].

Take `COc1cc(OCc2cccc(COc3ccccc3)c2)c2cc(-c3cn4nc(OC)sc4n3)oc2c1`: the IC50 in data set [1] is 3.2 nM. The results for the remaining at 10 min in data set [2] and in data set [3] were 86% and 64%, respectively.

For the compound `COc1cc(OCc2cccc(C#N)c2)c2cc(-c3cn4nc(OC)sc4n3)oc2c1`, the IC50 in data set [1] came out at 0.98 nM. Moreover, the remaining at 10 min in data set [2] amounted to 100%.

For `CCc1nn2cc(-c3cc4ccccc4o3)nc2s1`, in data set [1], the IC50 worked out at 38 nM. The remaining at 10 min is 30% in data set [2] and 3% in data set [3].

As for `COc1cc(OCc2cccc(Cl)c2)c2cc(-c3cn4nc(OC)sc4n3)oc2c1`, the IC50 in data set [1] amounted to 3.3 nM. Also, the remaining at 10 min was 82% in data set [2] and 79% in data set [3].

Regarding `COc1cc(OCc2cccc(CO)c2)c2cc(-c3cn4nc(OC)sc4n3)oc2c1`, the IC50 in data set [1] is 27 nM.

In the case of `CSc1nn2cc(-c3cc4ccccc4o3)nc2s1`, in data set [1], the IC50 stood at 11 nM. Also, the remaining at 10 min in data set [2] was 25%; in data set [3], 4%. The same compound registered a half-life in data set [5] (liver microsomes) of 5.4 min.

For the compound `CCOc1nn2cc(-c3cc4ccccc4o3)nc2s1`, the IC50 in data set [1] amounted to 67 nM. Further, the remaining at 10 min came to 57% in data set [2] and 37% in data set [3].

As for `COc1cc(OCCOc2ccccc2)c2cc(-c3cn4nc(OC)sc4n3)oc2c1`, the IC50 in data set [1] worked out at 0.81 nM. For the same compound, the remaining at 10 min in data set [2] amounted to 65%; in data set [3], 36%.

With `COc1nn2cc(-c3cc4c(OCc5ccccc5)cccc4o3)nc2s1`, in data set [1], the IC50 was 24 nM. In addition, the remaining at 10 min is 85% in data set [2] and 75% in data set [3].

For `COc1nn2cc(-c3cc4c(OC)cccc4o3)nc2s1`, the IC50 in data set [1] stood at 7.6 nM. In addition, the remaining at 10 min in data set [2] amounted to 40%; in data set [3], 42%.

As for `COc1ccc(COc2cc(OC)cc3oc(-c4cn5nc(OC)sc5n4)cc23)cc1`, in data set [1], the IC50 was 1.6 nM. For the same compound, the remaining at 10 min was found to be 73% in data set [2] and 64% in data set [3].

As for `COc1cc(OCc2ccccc2OCc2ccccc2)c2cc(-c3cn4nc(OC)sc4n3)oc2c1`, the IC50 in data set [1] came to 3.2 nM. The remaining at 10 min in data set [2] is 94%; in data set [3], 22%.

`COc1cc(OCc2ccccc2C(F)(F)F)c2cc(-c3cn4nc(OC)sc4n3)oc2c1`: the IC50 in data set [1] amounted to 3.4 nM.

`CS(=O)(=O)c1nn2cc(-c3cc4ccccc4o3)nc2s1`: in data set [1], the IC50 is 820 nM.

As to `COc1nn2cc(-c3cc4ccc(OCc5ccccc5)cc4o3)nc2s1`, the remaining at 10 min in data set [2] came out at 94%; in data set [3] it was 68%.

As for `COc1cc(OCc2ccccc2C)c2cc(-c3cn4nc(OC)sc4n3)oc2c1`, in data set [1], the IC50 is 1.6 nM. The remaining at 10 min in data set [2] worked out at 90%; in data set [3] it was 46%.

As to `COc1nn2cc(-c3cc4ccccc4o3)nc2s1`, the IC50 in data set [1] was 4 nM. Further, in data set [2] (microsomes, 10 min), the Stability came to 80%. Also, the remaining at 10 min in data set [3] amounted to 31%. For the same compound, in data set [5] (microsomes), the t1/2 is 6.9 min.

On to `CCSc1nn2cc(-c3cc4ccccc4o3)nc2s1`, for which the IC50 in data set [1] stood at 2900 nM. The remaining at 10 min in data set [2] came to 45%; in data set [3], 35%.

For the origin of these results see ChEMBL document CHEMBL4406800, “Discovery of Potent Protease-Activated Receptor 4 Antagonists with in Vivo Antithrombotic Efficacy” (J Med Chem, 2019).
